Laboratory results from publication PMC6635014 (Dalton transactions (Cambridge, England : 2003), 2019).

How the values were obtained:
Assay type in all cases: cell-based
[1] = tested on: doxorubicin-sensitive Colo 205 human colonic adenocarcinoma cells; assay: MTT assay for cytotoxic effect, Colo 205; conditions: read-out: IC50 (μM), 72 h Colo 205
Summary of the method: (§1)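 Colo 205 and Colo 320/MDR-LRP were kept in RPMI 1640 with 10% heat-inactivated FBS, 2 mM L-glutamine, 1 mM Na-pyruvate and 10 mM HEPES, and detached with Trypsin-Versene. 1x10^4 cells per well went onto 2-fold serial compound dilutions (100 to 0.195 µM; DMSO stocks) for 72 h at 37 °C. Then MTT 4 h, SDS/0.01 M HCl overnight, OD 540/630 nm. IC50 from growth inhibition versus cell and medium controls. SF uses the MRC-5 IC50 from the same assay.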

[2] = tested on: multidrug resistant Colo 320/MDR-LRP human colonic adenocarcinoma cells; assay: MTT assay for cytotoxic effect, Colo 320
Summary of the method: as §1

[3] = tested on: MRC-5 non-cancerous human embryonal lung fibroblast cells; assay: MTT assay for cytotoxic effect, MRC-5; conditions: read-out: IC50 (μM), 72 h MRC-5
Summary of the method: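 MRC-5 fibroblasts were grown in EMEM with 10% heat-inactivated FBS and seeded 24 h at 37 °C, 5% CO2. Medium was then replaced by 2-fold serial compound dilutions (100 to 0.195 µM; 10 mM DMSO stocks), 72 h at 37 °C. MTT for 4 h, then SDS in 0.01 M HCl overnight. OD read at 540/630 nm. IC50 from % growth inhibition relative to cell and medium controls.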

N.N.[Cl][Pt][Cl] [Cisplatin, reference compound]
IC50 [1]: 31.9 ± 2.17 µM | SF(320) selectivity factor ([2]; SF(320) = IC50 MRC-5/IC50 Colo 320): 3 | IC50 ([2]; read-out: IC50 (μM), 72 h Colo 320, 72 h, MTT): 4.81 ± 0.68 µM | IC50 [3]: 12.4 ± 0.367 µM
